ChEMBL document CHEMBL2069295, “Discovery of 6-substituted 4-anilinoquinazolines with dioxygenated rings as novel EGFR tyrosine kinase inhibitors” (Bioorg Med Chem Lett, 2012)
In brackets after ≈: the same amount, converted by molar mass. Activity calls are given as the source filed them. No cut-off for these calls is given here.

Assays:
MCF7 [1] = assay: cells; conditions: Homo sapiens
[2] = molecular target: Vascular endothelial growth factor receptor 2 (Homo sapiens, UniProt P35968); assay: Inhibition of VEGFR2 using ATP incubated for 30 mins prior to ATP addition measured after 60 mins by fluorimetry
[3] = molecular target: Receptor tyrosine-protein kinase erbB-2 (Homo sapiens, UniProt P04626); assay: Inhibition of recombinant HER2 expressed in baculovirus infected Sf9 cells using [32P]ATP incubated for 30 mins prior to ATP addition measured after 20 mins by liquid scintillation counting
MCF7 [4] = assay: Growth inhibition of human MCF7 cells at 10 ug/mL after 24 to 48 hrs by WST1 assay; assay type: functional; conditions: read-out: GI
In short: (§1)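 Single-concentration growth inhibition at 10 µg/mL, the top concentration used because higher levels precipitated in culture medium. Three separate experiments, each in triplicate.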

A-431 = assay: Antiproliferative activity against human A431 cells after 24 to 48 hrs by WST1 assay; assay type: functional, cell-based
B16-F10 [5] = assay: cells; conditions: Mus musculus
A549 [6] = assay: Antiproliferative activity against human A549 cells after 24 to 48 hrs by WST1 assay; assay type: functional, cell-based
[7] = molecular target: T1, Epidermal growth factor receptor (Homo sapiens, UniProt P00533); assay: Inhibition of EGFR in human A431 cells assessed as inhibition of EGF-stimulated autophosphorylation at 100 nM incubated for 1 hr prior to EGF-induction measured after 15 mins by Western blot analysis; assay type: cell-based; conditions: A-431
In short: (§2)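 A431 cells were incubated […] with compound at 10 or 100 nM, then stimulated with EGF. Whole-cell lysates were Western blotted with an anti-phosphotyrosine antibody to detect EGFR autophosphorylation.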

[8] = molecular target: T1, Epidermal growth factor receptor; assay: Inhibition of EGFR in human A431 cell lysate using tyrosine/glutamic acid polymer as substrate by ELISA; set-up: species or system A-431
B16-F10 [9] = assay: Growth inhibition of mouse B16F10 cells at 10 ug/mL after 24 to 48 hrs by WST1 assay; assay type: functional; conditions: read-out: GI
In short: as §1

[10] = molecular target: T1, Epidermal growth factor receptor; assay: Inhibition of EGFR in human A431 cells assessed as inhibition of EGF-stimulated autophosphorylation at 10 nM incubated for 1 hr prior to EGF-induction measured after 15 mins by Western blot analysis; assay type: cell-based; conditions: A-431
In short: as §2

A549 [11] = assay: Growth inhibition of human A549 cells at 10 ug/mL after 24 to 48 hrs by WST1 assay; assay type: functional; conditions: read-out: GI
In short: as §1

T1 sequence (P00533 whole entry): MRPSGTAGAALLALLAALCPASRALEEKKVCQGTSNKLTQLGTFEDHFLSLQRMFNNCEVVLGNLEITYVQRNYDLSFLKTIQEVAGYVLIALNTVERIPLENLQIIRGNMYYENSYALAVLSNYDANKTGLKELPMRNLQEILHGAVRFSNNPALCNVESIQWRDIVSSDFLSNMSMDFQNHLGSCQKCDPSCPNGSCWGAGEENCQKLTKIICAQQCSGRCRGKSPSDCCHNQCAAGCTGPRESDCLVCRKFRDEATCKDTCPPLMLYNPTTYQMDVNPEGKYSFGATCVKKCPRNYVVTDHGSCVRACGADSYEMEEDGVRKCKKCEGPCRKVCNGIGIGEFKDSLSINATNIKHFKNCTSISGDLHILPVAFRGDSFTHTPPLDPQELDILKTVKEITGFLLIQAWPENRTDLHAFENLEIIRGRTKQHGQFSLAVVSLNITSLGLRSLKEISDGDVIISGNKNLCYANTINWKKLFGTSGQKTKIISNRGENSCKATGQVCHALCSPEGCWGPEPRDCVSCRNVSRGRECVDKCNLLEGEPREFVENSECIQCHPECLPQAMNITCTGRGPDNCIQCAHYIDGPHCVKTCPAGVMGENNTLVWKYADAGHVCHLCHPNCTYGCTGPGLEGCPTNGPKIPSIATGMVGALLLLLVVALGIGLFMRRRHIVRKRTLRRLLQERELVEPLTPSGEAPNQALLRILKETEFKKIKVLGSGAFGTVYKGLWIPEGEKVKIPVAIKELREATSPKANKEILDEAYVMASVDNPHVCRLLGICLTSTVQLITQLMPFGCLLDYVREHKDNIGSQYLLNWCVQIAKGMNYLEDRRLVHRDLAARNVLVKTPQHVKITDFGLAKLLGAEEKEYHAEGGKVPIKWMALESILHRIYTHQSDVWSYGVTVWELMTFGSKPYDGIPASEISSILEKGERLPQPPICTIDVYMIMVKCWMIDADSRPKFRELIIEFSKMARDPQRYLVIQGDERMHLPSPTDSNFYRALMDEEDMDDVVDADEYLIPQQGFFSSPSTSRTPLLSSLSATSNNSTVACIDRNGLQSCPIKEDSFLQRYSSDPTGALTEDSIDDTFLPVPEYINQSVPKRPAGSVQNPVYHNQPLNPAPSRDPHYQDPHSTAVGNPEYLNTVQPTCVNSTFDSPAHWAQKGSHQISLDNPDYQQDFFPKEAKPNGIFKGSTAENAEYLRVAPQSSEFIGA
Receptor tyrosine-protein kinase erbB-2, sequence (P04626 whole entry): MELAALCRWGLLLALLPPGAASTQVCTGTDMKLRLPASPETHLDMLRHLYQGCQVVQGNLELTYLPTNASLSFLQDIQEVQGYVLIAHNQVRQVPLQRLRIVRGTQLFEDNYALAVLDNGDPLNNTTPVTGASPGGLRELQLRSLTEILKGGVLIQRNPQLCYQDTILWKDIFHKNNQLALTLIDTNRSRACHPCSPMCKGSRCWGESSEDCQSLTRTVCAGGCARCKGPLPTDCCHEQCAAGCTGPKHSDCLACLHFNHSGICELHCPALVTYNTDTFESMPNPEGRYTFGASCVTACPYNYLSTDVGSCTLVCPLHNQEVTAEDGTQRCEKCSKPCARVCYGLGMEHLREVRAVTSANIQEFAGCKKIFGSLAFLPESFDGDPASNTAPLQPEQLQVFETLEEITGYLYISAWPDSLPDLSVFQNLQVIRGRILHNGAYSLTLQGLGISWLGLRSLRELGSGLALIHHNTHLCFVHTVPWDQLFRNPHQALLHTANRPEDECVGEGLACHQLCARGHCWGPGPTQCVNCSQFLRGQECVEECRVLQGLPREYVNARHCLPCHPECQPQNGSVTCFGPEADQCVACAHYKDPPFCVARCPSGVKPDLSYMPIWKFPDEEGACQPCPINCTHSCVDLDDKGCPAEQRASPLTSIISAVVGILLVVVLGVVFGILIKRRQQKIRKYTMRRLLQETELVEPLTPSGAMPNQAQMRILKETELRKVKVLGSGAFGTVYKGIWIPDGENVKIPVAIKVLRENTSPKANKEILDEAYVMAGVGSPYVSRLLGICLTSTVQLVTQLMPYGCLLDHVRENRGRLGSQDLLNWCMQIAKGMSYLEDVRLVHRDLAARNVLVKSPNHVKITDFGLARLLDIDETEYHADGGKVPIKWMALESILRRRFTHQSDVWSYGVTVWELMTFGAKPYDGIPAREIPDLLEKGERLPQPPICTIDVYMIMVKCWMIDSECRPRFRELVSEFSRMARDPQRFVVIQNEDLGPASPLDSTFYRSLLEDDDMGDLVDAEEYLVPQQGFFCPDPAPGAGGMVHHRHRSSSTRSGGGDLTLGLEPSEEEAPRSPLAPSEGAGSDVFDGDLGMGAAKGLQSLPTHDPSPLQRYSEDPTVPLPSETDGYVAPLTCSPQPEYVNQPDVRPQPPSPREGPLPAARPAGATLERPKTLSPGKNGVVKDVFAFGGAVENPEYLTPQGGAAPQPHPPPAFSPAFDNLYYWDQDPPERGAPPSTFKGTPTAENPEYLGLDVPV
Vascular endothelial growth factor receptor 2, sequence (P35968 whole entry): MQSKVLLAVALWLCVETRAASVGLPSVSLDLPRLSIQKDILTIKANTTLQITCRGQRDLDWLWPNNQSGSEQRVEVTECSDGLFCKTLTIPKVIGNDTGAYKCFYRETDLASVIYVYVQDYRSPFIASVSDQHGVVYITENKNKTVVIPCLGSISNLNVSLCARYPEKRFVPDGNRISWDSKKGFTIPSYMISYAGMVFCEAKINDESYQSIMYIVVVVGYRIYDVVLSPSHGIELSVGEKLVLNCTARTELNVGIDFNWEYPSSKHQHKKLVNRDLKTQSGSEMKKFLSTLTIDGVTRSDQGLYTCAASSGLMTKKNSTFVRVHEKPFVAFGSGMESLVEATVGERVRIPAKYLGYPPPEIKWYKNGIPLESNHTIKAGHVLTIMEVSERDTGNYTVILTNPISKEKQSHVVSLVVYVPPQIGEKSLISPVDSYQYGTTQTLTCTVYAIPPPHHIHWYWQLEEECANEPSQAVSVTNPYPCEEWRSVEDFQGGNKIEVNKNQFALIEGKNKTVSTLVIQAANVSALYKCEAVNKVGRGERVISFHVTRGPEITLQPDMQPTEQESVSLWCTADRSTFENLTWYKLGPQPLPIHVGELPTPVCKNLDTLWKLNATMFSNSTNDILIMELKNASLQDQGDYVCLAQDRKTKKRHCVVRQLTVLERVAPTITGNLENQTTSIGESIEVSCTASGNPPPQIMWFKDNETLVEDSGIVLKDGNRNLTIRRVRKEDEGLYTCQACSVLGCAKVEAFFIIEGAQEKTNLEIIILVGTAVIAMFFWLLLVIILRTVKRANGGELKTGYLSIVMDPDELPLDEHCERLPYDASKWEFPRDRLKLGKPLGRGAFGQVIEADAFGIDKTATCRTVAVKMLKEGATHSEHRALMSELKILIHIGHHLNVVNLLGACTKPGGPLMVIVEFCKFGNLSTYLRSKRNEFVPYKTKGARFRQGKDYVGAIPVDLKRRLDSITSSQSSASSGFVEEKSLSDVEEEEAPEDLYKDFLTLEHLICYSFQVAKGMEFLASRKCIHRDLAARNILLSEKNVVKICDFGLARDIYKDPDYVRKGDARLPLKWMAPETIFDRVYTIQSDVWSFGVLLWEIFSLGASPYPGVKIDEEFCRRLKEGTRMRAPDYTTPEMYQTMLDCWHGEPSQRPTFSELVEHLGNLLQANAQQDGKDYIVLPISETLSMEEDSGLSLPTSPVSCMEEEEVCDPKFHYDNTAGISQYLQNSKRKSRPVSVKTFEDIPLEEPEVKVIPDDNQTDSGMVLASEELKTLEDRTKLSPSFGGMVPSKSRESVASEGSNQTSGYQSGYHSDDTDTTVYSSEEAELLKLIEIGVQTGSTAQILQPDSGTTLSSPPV

IC50 (MCF7 [1])	IC50 [2]	IC50 [3]	IC50 (A-431)	IC50 (B16-F10 [5])	IC50 (A549 [6])	inhibition [7]	IC50 [8]	inhibition [10]	SMILES	inhibition of growth at 10 µg/mL (MCF7 [4])	inhibition of growth at 10 µg/mL (B16-F10 [9])	inhibition of growth at 10 µg/mL (A549 [11])
7.36 µg/mL (≈ 18.2 µM)	> 10000 nM	6500 nM	–	–	–	–	–	–	Clc1cccc(Nc2ncnc3ccc(NCc4ccc5c(c4)OCO5)cc23)c1	–	–	–
> 100 µg/mL	–	–	42.9 µg/mL (≈ 89.9 µM)	50.1 µg/mL (≈ 105 µM)	73.8 µg/mL (≈ 155 µM)	Active	3680 nM	–	O=C(Nc1ccc2ncnc(Nc3cccc(Br)c3)c2c1)C1COc2ccccc2O1 (stereo unspecified)	< 50%	–	–
59.5 µg/mL (≈ 125 µM)	–	–	20.3 µg/mL (≈ 42.6 µM)	> 100 µg/mL	84 µg/mL (≈ 176 µM)	–	1630 nM	–	O=C(Nc1ccc2ncnc(Nc3cccc(Br)c3)c2c1)c1cccc2c1OCCO2	–	< 50%	–
10.7 µg/mL (≈ 23.1 µM)	–	–	12.5 µg/mL (≈ 27.1 µM)	12 µg/mL (≈ 25.9 µM)	58.3 µg/mL (≈ 126 µM)	–	1020 nM	–	Brc1cccc(Nc2ncnc3ccc(NCc4ccc5c(c4)OCCO5)cc23)c1	–	–	–
3.21 µg/mL (≈ 8.91 µM)	–	–	2.26 µg/mL (≈ 6.27 µM)	–	8.13 µg/mL (≈ 22.6 µM)	–	–	–	COc1cc2ncnc(Nc3cccc(Br)c3)c2cc1OC	–	–	–
4.28 µg/mL (≈ 9.89 µM)	–	–	2.59 µg/mL (≈ 5.98 µM)	2.14 µg/mL (≈ 4.94 µM)	31 µg/mL (≈ 71.7 µM)	Active	216 nM	–	Clc1cccc(Nc2ncnc3ccc(NCc4ccc5c(c4)OCCCO5)cc23)c1	–	–	–
21.3 µg/mL (≈ 47.7 µM)	> 10000 nM	> 10000 nM	13.3 µg/mL (≈ 29.8 µM)	17.5 µg/mL (≈ 39.1 µM)	44.8 µg/mL (≈ 100 µM)	–	920 nM	–	Clc1cccc(Nc2ncnc3ccc(NCc4ccc5c(c4)OCCCCO5)cc23)c1	–	–	–
14.5 µg/mL (≈ 32.2 µM)	–	–	6.82 µg/mL (≈ 15.2 µM)	3.62 µg/mL (≈ 8.06 µM)	68.7 µg/mL (≈ 153 µM)	–	630 nM	–	Brc1cccc(Nc2ncnc3ccc(NCc4ccc5c(c4)OCO5)cc23)c1	–	–	–

Second part, the compound before the results:

SMILES	IC50 (MCF7 [1])	IC50 [2]	IC50 [3]	IC50 (A-431)	IC50 (B16-F10 [5])	IC50 (A549 [6])	inhibition [7]	IC50 [8]	inhibition [10]	inhibition of growth at 10 µg/mL (MCF7 [4])	inhibition of growth at 10 µg/mL (B16-F10 [9])	inhibition of growth at 10 µg/mL (A549 [11])
O=C(Nc1ccc2ncnc(Nc3cccc(Cl)c3)c2c1)C1COc2ccccc2O1 (stereo unspecified)	52.2 µg/mL (≈ 121 µM)	–	–	19.9 µg/mL (≈ 45.9 µM)	> 100 µg/mL	61.2 µg/mL (≈ 141 µM)	–	2750 nM	–	–	< 50%	–
Clc1cccc(Nc2ncnc3ccc(NCc4ccc5c(c4)OCCO5)cc23)c1	23.1 µg/mL (≈ 55.3 µM)	–	–	–	16.3 µg/mL (≈ 39 µM)	–	–	–	–	–	–	–
Brc1cccc(Nc2ncnc3ccc(NCc4ccc5c(c4)OCCCO5)cc23)c1	5.02 µg/mL (≈ 10.5 µM)	> 10000 nM	4800 nM	2.77 µg/mL (≈ 5.8 µM)	1.99 µg/mL (≈ 4.17 µM)	15.5 µg/mL (≈ 32.5 µM)	Active	98 nM	Active	–	–	–
O=C(Nc1ccc2ncnc(Nc3cccc(Cl)c3)c2c1)c1cccc2c1OCCO2	> 100 µg/mL	–	–	46.6 µg/mL (≈ 108 µM)	9.86 µg/mL (≈ 22.8 µM)	> 100 µg/mL	–	1290 nM	–	< 50%	–	< 50%
Brc1cccc(Nc2ncnc3ccc(NCc4ccc5c(c4)OCCCCO5)cc23)c1	32.1 µg/mL (≈ 65.2 µM)	–	–	15 µg/mL (≈ 30.6 µM)	20.6 µg/mL (≈ 42 µM)	> 100 µg/mL	–	1140 nM	–	–	–	–
